Values joined by “and” are separate entries in the source; they are usually repeats but may differ in a detail not shown here. Equal entries are not always repeated. Where two headings read alike, the source gives them in different places.
Legend:
T-Cav3.2-channel = T-Cav3.2-channel (Mus musculus, UniProt O88427); experiment: Whole-cell patch clamp inhibition of T-Cav3.2 channel in mouse DRG neurons; format: cell-based
In short: (§1)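 Lumbar DRG neurons from 1–6 month-old C57 mice, digested in HBSS with 1 mg/mL collagenase and 0.5 mg/mL trypsin (35°C, 45–50 min). Neurons triturated, plated on poly-L-ornithine coverslips and kept in modified Krebs solution at 21°C. Whole-cell voltage clamp at room temperature. Compound applied by rapid local solution exchange; currents normalized to control to give % inhibition; sigmoidal dose-response fits.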

Na-channel = experiment: Whole-cell patch clamp inhibition of Na-channel in mouse DRG neurons; format: cell-based; conditions: for IC50: read-out: IC50, Na- channel in DRG neurons
In short: as §1

K-channel = experiment: Whole-cell patch clamp inhibition of K-channel; format: cell-based; conditions: mouse DRG neurons
In short: as §1

PTZ-induced seizures = experiment: Pentylenetetrazole; format: in vivo, mouse; conditions: 30 mg/Kg; for Inhibition ratio (%) of fatality in PTZ-model of mice: 20-min observation period, 100 minus death ratio; for Latency to fatality (minutes) in PTZ model of mice: first 20 minutes of testing
In short: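 Mice received pentylenetetrazol at 40 mg/kg by intraperitoneal injection; test compound groups were compared with vehicle (2% DMSO in 0.5% hydroxypropyl cellulose), […]. Deaths were recorded within a 20-min cutoff. Inhibition ratio was 100 minus the % of mice that died. Latency to fatality was recorded per mouse as mean ± SEM. Experimenters were blinded.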

[1] = molecular target: Cav3.2 channels expressed in HEK-293 cells (Homo sapiens, UniProt O95180); experiment: Whole-cell patch clamp inhibition of Cav3.2 channels expressed in HEK293 cells; format: cell-based
Sequence of Cav3.2 channels expressed in HEK-293 cells (O95180 whole entry): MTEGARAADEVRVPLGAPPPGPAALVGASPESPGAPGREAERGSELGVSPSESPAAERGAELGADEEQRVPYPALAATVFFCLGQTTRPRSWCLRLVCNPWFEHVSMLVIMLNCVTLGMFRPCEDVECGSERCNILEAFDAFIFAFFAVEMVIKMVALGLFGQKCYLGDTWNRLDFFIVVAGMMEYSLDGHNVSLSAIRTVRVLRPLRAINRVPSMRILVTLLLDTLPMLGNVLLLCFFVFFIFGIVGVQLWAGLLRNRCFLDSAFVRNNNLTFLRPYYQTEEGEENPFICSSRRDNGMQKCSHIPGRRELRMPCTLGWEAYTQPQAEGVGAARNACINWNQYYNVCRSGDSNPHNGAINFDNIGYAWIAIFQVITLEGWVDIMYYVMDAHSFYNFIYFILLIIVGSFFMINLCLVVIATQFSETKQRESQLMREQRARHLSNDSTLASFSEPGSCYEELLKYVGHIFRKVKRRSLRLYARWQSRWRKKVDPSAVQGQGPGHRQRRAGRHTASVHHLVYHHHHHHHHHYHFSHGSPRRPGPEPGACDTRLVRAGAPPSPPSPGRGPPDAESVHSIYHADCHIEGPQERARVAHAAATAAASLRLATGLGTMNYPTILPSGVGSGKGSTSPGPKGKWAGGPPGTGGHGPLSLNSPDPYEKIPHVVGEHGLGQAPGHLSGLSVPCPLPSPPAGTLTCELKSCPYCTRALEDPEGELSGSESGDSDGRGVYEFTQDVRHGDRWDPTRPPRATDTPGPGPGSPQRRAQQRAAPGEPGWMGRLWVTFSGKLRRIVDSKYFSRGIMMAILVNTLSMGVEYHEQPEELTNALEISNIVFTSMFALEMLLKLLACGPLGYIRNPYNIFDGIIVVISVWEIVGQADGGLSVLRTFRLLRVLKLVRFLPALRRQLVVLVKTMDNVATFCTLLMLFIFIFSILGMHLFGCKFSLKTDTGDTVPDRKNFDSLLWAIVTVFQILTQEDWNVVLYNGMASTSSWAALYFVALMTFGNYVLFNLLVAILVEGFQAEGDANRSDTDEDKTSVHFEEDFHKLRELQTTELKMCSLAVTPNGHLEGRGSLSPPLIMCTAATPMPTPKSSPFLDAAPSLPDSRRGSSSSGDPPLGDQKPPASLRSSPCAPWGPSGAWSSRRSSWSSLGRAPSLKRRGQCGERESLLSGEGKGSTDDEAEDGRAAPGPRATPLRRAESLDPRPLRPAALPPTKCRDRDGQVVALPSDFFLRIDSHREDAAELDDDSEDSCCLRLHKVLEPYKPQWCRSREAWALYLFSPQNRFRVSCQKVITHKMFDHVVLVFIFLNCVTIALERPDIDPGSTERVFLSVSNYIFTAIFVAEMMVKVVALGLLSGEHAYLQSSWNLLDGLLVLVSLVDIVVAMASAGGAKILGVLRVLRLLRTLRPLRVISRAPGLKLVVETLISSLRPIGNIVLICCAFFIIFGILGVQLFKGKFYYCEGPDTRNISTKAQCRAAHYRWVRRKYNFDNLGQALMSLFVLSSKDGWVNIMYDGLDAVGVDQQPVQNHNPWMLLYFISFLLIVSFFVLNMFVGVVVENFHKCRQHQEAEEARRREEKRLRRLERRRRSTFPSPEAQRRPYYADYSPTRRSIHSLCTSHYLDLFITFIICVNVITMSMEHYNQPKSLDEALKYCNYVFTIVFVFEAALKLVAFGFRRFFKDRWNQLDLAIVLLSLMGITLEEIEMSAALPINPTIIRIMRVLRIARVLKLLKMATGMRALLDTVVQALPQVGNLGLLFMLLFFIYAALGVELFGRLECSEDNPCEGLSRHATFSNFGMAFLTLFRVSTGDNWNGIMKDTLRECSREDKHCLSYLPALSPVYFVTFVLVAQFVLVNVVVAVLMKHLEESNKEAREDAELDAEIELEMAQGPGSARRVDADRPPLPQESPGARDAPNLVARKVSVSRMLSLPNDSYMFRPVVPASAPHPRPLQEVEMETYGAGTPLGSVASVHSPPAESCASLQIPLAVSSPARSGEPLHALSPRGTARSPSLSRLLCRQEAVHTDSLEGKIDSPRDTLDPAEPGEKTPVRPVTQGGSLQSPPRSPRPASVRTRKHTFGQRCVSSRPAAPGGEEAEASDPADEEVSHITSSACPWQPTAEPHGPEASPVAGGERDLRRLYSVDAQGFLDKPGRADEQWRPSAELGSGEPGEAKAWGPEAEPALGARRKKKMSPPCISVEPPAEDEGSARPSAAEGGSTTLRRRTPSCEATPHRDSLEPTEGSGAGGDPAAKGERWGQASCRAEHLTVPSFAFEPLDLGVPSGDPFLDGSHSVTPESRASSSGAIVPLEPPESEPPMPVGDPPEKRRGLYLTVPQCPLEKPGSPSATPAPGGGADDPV
In short: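 Tetracycline-inducible HEK293 line, G418-selected, reseeded on poly-D-lysine coverslips; Cav3.2 induced after 24 h with 1 µg/mL tetracycline. Whole-cell voltage clamp at room temperature. External solution: choline-Cl/TEA-Cl with 2 mM CaCl2. Internal solution: CsCl/EGTA. Holding potential -100 mV, then 100 ms depolarizing steps of 10 mV at 10 s intervals. Compound applied by rapid solution exchange; currents normalized to control; sigmoidal dose-response fits.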

[2] = tested on: pentylenetetrazole-induced seizures; conditions: 30 mg/Kg; cited from earlier work
T-type calcium channels = conditions: read-out: IC50, T-type calcium channels; cited from earlier work
L-type calcium channels = conditions: read-out: IC50, L-type calcium channels; cited from earlier work
[3] = DRG neuron, read-out: Inhibition (%) of T-Cav3.2- channel in DRG neurons

Sequence of T-Cav3.2-channel (O88427 whole entry): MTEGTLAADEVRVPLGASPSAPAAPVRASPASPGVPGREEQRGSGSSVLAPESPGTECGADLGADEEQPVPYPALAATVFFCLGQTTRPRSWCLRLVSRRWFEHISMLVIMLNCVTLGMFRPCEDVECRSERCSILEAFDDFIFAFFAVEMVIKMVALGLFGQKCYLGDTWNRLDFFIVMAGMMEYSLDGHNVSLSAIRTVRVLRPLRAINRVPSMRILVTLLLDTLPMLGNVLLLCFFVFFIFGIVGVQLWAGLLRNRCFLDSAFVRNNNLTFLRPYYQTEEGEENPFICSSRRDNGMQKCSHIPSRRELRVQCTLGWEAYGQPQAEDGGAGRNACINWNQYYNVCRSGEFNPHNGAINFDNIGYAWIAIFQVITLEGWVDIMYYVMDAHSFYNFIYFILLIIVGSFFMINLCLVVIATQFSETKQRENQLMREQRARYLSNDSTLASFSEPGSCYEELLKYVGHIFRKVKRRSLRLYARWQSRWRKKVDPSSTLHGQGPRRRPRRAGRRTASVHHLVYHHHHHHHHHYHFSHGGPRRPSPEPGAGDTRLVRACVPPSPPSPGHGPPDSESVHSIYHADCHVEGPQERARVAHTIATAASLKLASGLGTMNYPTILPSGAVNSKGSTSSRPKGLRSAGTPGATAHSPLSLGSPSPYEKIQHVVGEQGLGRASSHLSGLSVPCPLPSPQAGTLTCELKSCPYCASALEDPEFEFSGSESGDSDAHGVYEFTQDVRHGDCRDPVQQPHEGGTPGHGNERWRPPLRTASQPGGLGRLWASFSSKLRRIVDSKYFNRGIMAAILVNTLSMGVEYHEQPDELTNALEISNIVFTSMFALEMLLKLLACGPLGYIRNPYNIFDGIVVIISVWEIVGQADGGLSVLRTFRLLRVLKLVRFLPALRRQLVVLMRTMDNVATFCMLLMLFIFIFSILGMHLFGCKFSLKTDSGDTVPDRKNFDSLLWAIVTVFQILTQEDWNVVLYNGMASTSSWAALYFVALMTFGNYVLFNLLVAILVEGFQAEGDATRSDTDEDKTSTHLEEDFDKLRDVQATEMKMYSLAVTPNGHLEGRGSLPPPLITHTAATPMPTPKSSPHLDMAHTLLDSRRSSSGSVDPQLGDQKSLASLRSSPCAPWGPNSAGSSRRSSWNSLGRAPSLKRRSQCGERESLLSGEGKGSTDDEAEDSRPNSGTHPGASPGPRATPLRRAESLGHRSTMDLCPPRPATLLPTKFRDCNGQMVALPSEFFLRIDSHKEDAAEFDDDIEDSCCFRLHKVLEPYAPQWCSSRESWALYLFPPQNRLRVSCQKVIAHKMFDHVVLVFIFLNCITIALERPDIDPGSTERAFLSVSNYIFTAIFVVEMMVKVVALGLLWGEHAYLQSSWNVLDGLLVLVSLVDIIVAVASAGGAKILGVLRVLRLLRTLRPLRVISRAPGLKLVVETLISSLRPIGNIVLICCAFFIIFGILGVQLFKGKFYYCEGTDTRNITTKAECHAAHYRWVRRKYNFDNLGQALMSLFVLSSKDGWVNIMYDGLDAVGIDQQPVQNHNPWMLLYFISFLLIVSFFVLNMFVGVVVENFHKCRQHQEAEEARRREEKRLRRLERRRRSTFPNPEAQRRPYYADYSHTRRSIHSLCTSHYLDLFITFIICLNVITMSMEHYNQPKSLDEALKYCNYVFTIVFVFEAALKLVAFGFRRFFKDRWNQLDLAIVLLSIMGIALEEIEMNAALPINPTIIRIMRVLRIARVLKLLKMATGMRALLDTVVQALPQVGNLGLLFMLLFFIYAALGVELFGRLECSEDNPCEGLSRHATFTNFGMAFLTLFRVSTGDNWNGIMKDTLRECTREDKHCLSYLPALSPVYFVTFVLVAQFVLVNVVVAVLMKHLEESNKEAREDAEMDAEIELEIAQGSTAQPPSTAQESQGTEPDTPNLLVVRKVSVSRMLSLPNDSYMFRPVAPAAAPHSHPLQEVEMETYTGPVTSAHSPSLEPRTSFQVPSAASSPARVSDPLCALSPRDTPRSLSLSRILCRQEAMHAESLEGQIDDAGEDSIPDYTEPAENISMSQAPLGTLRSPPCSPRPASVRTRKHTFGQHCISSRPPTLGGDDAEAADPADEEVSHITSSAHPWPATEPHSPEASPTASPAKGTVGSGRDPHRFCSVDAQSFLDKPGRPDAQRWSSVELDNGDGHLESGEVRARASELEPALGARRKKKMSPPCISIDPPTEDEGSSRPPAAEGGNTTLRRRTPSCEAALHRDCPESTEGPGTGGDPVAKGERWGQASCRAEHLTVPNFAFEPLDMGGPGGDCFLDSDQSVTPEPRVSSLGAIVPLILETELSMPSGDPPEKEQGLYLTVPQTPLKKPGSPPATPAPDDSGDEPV

Row | SMILES | Inhibition ratio (%) of fatality in PTZ-model of mice (PTZ-induced seizures) | Latency to fatality (minutes) in PTZ model of mice (PTZ-induced seizures) | inhibition at 1 µM (T-Cav3.2-channel; [3]) [%] | Inhibition (%) of Na- channel in DRG neurons (Na-channel; 1 µM) | Inhibition (%) of K-channel in DRG neurons, IA (rapid inactivating potassium current) (K-channel; 1 µM, IA) [%] | Inhibition (%) of K-channel in DRG neurons, IKd (delayed rectifier potassium current) (K-channel; 1 µM, IKd) [%] | further results
1 | O=C1c2cc(Cl)c(Cl)cc2C(=O)N1c1nnc(-c2ccc(Cl)s2)o1 [Compound 6, 5,6-Dichloro-2-(5-(5-chlorothiophen-2-yl)-1,3,4-oxadiazol-2-yl)isoindoline-1,3-dione] | 0% and 0 (n=8) % | 1.9±0.3 (n=8) minutes | – | – | – | – | inhibition at 3.3 µM (T-Cav3.2-channel; [3]): 9.8%; Inhibition (%) of Na- channel in DRG neurons (Na-channel; 3.3 µM): 100 (3.3 µM) (n=1) %; Inhibition (%) of K-channel in DRG neurons, IA (rapid inactivating potassium current) (K-channel; 3.3 µM, IA): −11.6%; Inhibition (%) of K-channel in DRG neurons, IKd (delayed rectifier potassium current) (K-channel; 3.3 µM, IKd): −17.8%
2 | O=C(CCc1cccc(Cl)c1)Nc1nnc(-c2ccc(Cl)s2)o1 [Compound 7, 3-(3-Chlorophenyl)-N-(5-(5-chlorothiophen-2-yl)-1,3,4-oxadiazol-2-yl)propanamide] | 30% and 28.6 (n=7) % | 13.6±1.8 (n=7) minutes | 20.4 ± 1.9 | – | – | – | Inhibition (%) of Na- channel in DRG neurons (Na-channel; 3.3 µM): 82.2 (3.3 μM) (n=1) %; Inhibition (%) of K-channel in DRG neurons, IA (rapid inactivating potassium current) (K-channel; 3.3 µM, IA): −26.0%; Inhibition (%) of K-channel in DRG neurons, IKd (delayed rectifier potassium current) (K-channel; 3.3 µM, IKd): −15.6%
3 | O=C(Nc1nnc(-c2ccc(Cl)s2)o1)c1ccccc1 [Compound 8, N-(5-(5-Chlorothiophen-2-yl)-1,3,4-oxadiazol-2-yl)benzamide] | – | – | 24.4 ± 9.6 | −71.8 (n=1) % | −18.7 | −28.6 | –
4 | O=C(CN1CCC(C(=O)Nc2nnc(-c3ccc(Cl)s3)o2)CC1)Nc1ccccc1 [Compound 9, 1-((Phenylcarbamoyl)methyl)-N-(5-(5-chlorothiophen-2-yl)-1,3,4-oxadiazol-2-yl)piperidine-4-carboxamide] | – | – | 79.5 | – | – | – | –
5 | O=C(CCc1cccc(Cl)c1)Nc1nnc(-c2ccccc2)o1 [Compound 10, 3-(3-Chlorophenyl)-N-(5-phenyl-1,3,4-oxadiazol-2-yl)propanamide] | – | – | 5 | – | – | – | –
6 | O=C(Nc1nnc(-c2ccccc2)o1)c1ccc(Cl)s1 [Compound 11, 5-Chloro-N-(5-phenyl-1,3,4-oxadiazol-2-yl)thiophene-2-carboxamide] | 72.1% and 72.7 (n=11) % | 15.3±2.4 (n=11) minutes | 50 ± 9.7 | 16.5±8.9 (n=7) % | 18.9±11.8 | 24.1±14.6 | IC50 (T-Cav3.2-channel): 930 nM
7 | c1ccc(-c2nnc(N3CCCCC3)o2)cc1 [Compound 12, 1-(5-Phenyl-1,3,4-oxadiazol-2-yl)piperidine] | – | – | 44.2 ± 5.6 | 25.7±6.3% | 21.9±8.6 | 31.6±5.5 | inhibition at 1 µM ([1]; HEK293, read-out: Inhibition (%) of T-Cav3.2- channel in HEK293 cells): 64.6%; IC50 (Na-channel): 2100 nM; IC50 (K-channel; read-out: IC50, K-channel IA in DRG neurons, IA): 19.6 µM; IC50 (K-channel; read-out: IC50, K-channel IKd in DRG neurons, IKd): 2.6 µM
8 | O=C(CN1CCCCC1)Nc1nnc(-c2ccccc2)o1 [Compound 13, N-(5-Phenyl-1,3,4-oxadiazol-2-yl)-2-(piperidin-1-yl)acetamide] | 0 (n=7) % | 3.7±1.8 (n=7) minutes | 55.4 ± 28.7 | −2.7 (n=1) % | 19.9 | 36.5 | –
9 | N#CC1CCN(CC(=O)Nc2nnc(-c3ccccc3)o2)CC1 [Compound 14, 2-(4-Cyanopiperidin-1-yl)-N-(5-phenyl-1,3,4-oxadiazol-2-yl)acetamide] | 14 (n=7) % | 11.8±2.5 (n=7) minutes | 69.6 ± 6.2 | −4.7 (n=1) % | 12.9 | 30.0 | –
10 | O=C(Nc1nnc(-c2ccccc2F)o1)c1ccc(Cl)s1 [Compound 15, 5-Chloro-N-(5-(2-fluorophenyl)-1,3,4-oxadiazol-2-yl)thiophene-2-carboxamide] | – | – | 60.9 | – | – | – | –
11 | CC(C)(C)NC(=O)CN1CCC(CNC(=O)c2cc(F)cc(Cl)c2)CC1 [Compound Z944, reference compound] | 33% and 33.3 (n=6) % | 15.2±3.1 (n=6) minutes | – | 49.7±6% | 34.5±15.0 | 44.9±17.7 | Inhibition (%) of T-Cav3.2- channel in HEK293 cells ([1]; 0.25 µM, HEK293 cells): 74.5±7.8 (0.25 µM, in HEK293 cells) (n=6) %; IC50 (Na-channel): 510 nM; Protective effect on seizures, pentylenetetrazole-induced fatality rat model [2]: 33%
12 | COCC(=O)O[C@]1(CCN(C)CCCc2nc3ccccc3[nH]2)CCc2cc(F)ccc2[C@@H]1C(C)C [Mibefradril] | – | – | – | – | – | – | IC50 (T-type calcium channels): 100 nM; IC50 (L-type calcium channels): 3000 nM

Source: PMC7413294 (Heterocycles, 2019)
